PP5 inh – PP5 (human) phosphatase inhibition; inhibition, % at 6.7 µM; purified PP5c, OMFP substrate fluorescence; AID 1987; P53041; actives 0.18% (n = 320,000);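 active = inhibition above the campaign's mean inhibition across all tested compounds plus 3 SD, cut at about 9.5% in these data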;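 note: 0% = DMSO only and 100% = 100 µM cantharidin control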
Myeloid diff MLP – myeloid differentiation induction. ER-HoxA9 myeloid progenitors, lysozyme-GFP differentiation, flow cytometry. calls only at 10 µM. actives 1% (n = 360,000);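 active = normalized GFP-positive differentiation at or above the plate's own cutoff, the solvent-only control mean plus 3 SD; inconclusive = no clear call, values can overlap the other calls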;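 note: cells exposed to compound for four days before flow analysis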
NadD block – NadD (S. aureus) enzyme inhibition | inhibition, % at 20 µM | AID 602399 | purified NadD enzyme, colorimetric absorbance read-out | actives 0.78% (n = 360,000); in the data active = inhibition above about 26%
HCV core dimer – HCV core protein dimerization inhibition; AID 1899; inhibition, % at 5 µM; TR-FRET GST/Flag-core106 dimerization, 1536-well; actives 0.33% (n = 300,000);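 active = inhibition above the mean of all tested compounds plus 3 SD, set per screening campaign, cut at about 45% in these data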
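assay system = GST-tagged and Flag-tagged HCV core protein residues 1-106 | controls = unlabelled core106 and no-GST-core106 wells | incubation = compound-protein-antibody incubation 4 h at 22.5 °C | probe or stimulus = Eu donor and XL665 acceptor anti-tag antibodies | read-out = % inhibition based on acceptor/donor emission ratio | signal = TR-FRET 671 and 617 nm emission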
CTSL1 counter – counter-screen for PFM18AAP inhibitors: inhibitors of F. hepatica cathepsin L1 | recombinant F. hepatica cathepsin L1, Z-Leu-Arg-MCA fluorescence | inhibition, % at 5.96 µM | actives 0.49% (n = 300,000) | AID 1906;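 active = inhibition above the mean of all tested compounds plus 3 SD, set per screening campaign, cut at about 17% in these data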;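 note: 0% = plate median of test compound wells and 100% = 1 µM Z-Phe-Ala-diazomethylketone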
PP1 inh – blocks human PP1-alpha phosphatase, a PP5 counter-screen; P62136; purified PP1alpha, OMFP fluorescence; inhibition, % at 6.7 µM; actives 0.9% (n = 320,000); AID 2235;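 active = inhibition above the mean inhibition of all tested compounds plus 3 SD, computed separately for each screening campaign, cut at about 15% in these data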
Target sequence (P62136 whole entry, looked up): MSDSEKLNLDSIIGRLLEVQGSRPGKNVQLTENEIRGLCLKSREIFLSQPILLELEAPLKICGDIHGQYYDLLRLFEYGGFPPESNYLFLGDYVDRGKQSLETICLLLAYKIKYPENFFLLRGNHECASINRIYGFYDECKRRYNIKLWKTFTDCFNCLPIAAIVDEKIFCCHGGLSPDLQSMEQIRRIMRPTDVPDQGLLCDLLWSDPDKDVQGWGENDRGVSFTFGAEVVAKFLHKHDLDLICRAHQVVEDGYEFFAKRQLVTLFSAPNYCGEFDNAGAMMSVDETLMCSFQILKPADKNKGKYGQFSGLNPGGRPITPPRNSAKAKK
PP5 inh confirm – PP5 (human) inhibition, confirmation. actives 22% (n = 460). inhibition, % at 6.7 µM. shares compounds with PP5 inh. Purified PP5, fluorogenic phosphatase substrate, fluorescence; in the data active = inhibition above about 9.5%
PP1 counter 3x – counter-screen for PP5 inhibitors: human PP1 phosphatase inhibition | actives 4% (n = 460) | shares compounds with PP5 inh | inhibition, % at 6.7 µM | PP1 enzyme, fluorescent phosphatase substrate | AID 2355; in the data active = inhibition above about 16%
* = called active by the depositor; i = inactive; ? = inconclusive; . = no result shown; + = active, no number. In the library only some 3.1% were active in any assay of this set; here they are far more common.

SMILES	PP5 inh	Myeloid diff MLP	NadD block	HCV core dimer	CTSL1 counter	PP1 inh	PP5 inh confirm	PP1 counter 3x
Cc1onc(-c2ccccc2)c1C(=O)OCC(=O)Nc1ccc(OC(F)(F)F)cc1	9.7*	i	-8	.	.	14	7	6
O=c1[nH]c(Nc2ccccc2)cc2cc(Br)ccc12	14*	i	2	42	61*	-1	34*	8
COC(=O)CSc1nc(C)cc(C(F)(F)F)c1C#N	0	i	1	-6	0	-2	.	.
CC(=O)Nc1ccc(Br)c(Cl)c1	11*	i	1	1	1	-2	-6	-6
N#Cc1c(N2CCCC2)nc(N)c2c(N)nc(N3CCCC3)cc12	16*	i	11	-6	110*	6	25*	18*
COc1ccc(C(C)C)cc1S(=O)(=O)N1CC(C)OC(C)C1 (stereo not given)	10*	i	-1	2	2	-6	-3	-3
CC(C)COc1ccc(C(=S)N2CCCC2)cc1	0	i	11	2	2	-4	.	.
CC[C@@H]1Cc2[nH][nH]c(=O)c2[C@@H](c2ccc(Cl)cc2)O1	.	i	7	.	.	.	.	.
CC(C)(C)NC(=O)c1ccc(NC(=O)c2ccccc2-c2ccccc2C(=O)O)cc1	10*	i	-1	2	0	5	-8	-7
Cc1cccc(OCC(=O)N/N=C/c2sc(=O)n(Cc3cccc(C(=O)O)c3)c2Cl)c1	13*	i	3	2	-1	3	-3	-1
Clc1ccc(SCc2csc(N3CCOCC3)n2)cc1	2	i	-3	0	-13	-5	.	.
COc1ccc(-c2nnc3sc(COc4ccccc4)nn23)cc1	1	i	5	3	-1	1	.	.
COc1ccc(C(O)c2nc(-c3cccc(F)c3)cs2)cc1 (stereo not given)	.	i	-7	.	.	.	.	.
CCN(CC)C1=CC2=CC(=C(C#N)C#N)CCC2CC1 (stereo not given)	-61	+	10	-37	4	-47	-142	-48
C=CCc1ccc(O)c(-c2cc(CC=C)ccc2O)c1	11*	i	2	-2	1	6	3	6
Cc1ccc(Sc2ccc(N)cn2)cc1	14*	i	0	3	8	2	-4	-3
CCOc1cc(CNc2ncc(-c3ccc(OC)cc3)n2C)ccc1O	10*	i	-3	-5	6	0	1	-3
O=C(Nc1ccc(Cl)cc1)N1CCCN(c2ccc(C(F)(F)F)cc2[N+](=O)[O-])CC1	12*	i	-5	0	-1	0	5	3
CC(C)C[C@H](NC(=O)c1[nH]cnc1C(=O)N[C@@H](C)c1ccccc1)C(=O)OC(C)(C)C	9.9*	i	3	17	6	9	9.7*	9
O=C1c2ccccc2C(=O)C12OC2c1ccc(Cl)cc1 (stereo not given)	11*	.	.	-1	17*	1	32*	4
CCC(C)Nc1nc2c(C)cccn2c(=O)c1C=Nc1ccc(OC)cc1 (stereo not given)	0	i	8	-1	0	-5	.	.
COC(=O)c1cc(Br)ccc1NC(=O)CSCc1c(C)noc1C	1	i	-5	.	.	-1	.	.
O=[N+]([O-])c1cccnc1N1CCC(c2cc(-c3cccc(C(F)(F)F)c3)n[nH]2)CC1	10*	i	-11	-6	-2	4	4	4
CCOc1ccc(S(=O)(=O)NCCC(=O)N(C)Cc2cccs2)cc1	2	i	-7	.	.	-9	.	.
CN(C)N1C(N)=C(C#N)C(c2ccccc2F)C2=C1CC(C)(C)CC2=O (stereo not given)	-2	i	0	1	6	-2	.	.
SMILES	PP5 inh	Myeloid diff MLP	NadD block	HCV core dimer	CTSL1 counter	PP1 inh	PP5 inh confirm	PP1 counter 3x
NC(=O)CC(NC(=O)c1cccc(Br)c1)c1ccc(N2CCN(c3ccc(F)cc3)CC2)c([N+](=O)[O-])c1 (stereo not given)	1	i	-11	2	-1	2	.	.
CC(C)=CC(=O)N1CCCc2ccccc21	9.7*	i	-5	2	-2	7	-4	-6
CCc1nc(N2CCN(S(=O)(=O)c3ccc(Br)cc3)CC2)c2c(C)c(C)sc2n1	2	i	20	10	0	2	.	.
CCOC(=O)C1=C(C)N[C@@]2(O)c3ccccc3C(=O)[C@@]12O	6	i	4	-11	-1	0	.	.
Oc1cccc(/C=N/Nc2cc(N3CCCC3)nc(N3CCCC3)n2)c1	16*	i	12	0	10	3	37*	10
O=C(N/N=C/c1ccccc1OC(F)F)NC1CCCCC1	11*	i	-3	3	2	5	-2	-2
CCOC(=O)C1=C(C)OC2(O)c3ccccc3C(=O)C12O (stereo not given)	12*	i	-3	-13	59*	2	41*	13
COC(=O)C[C@H]1N(S(=O)(=O)c2ccc(C)cc2)C(C(C)C)CC1(C(=O)OC)C(=O)OC (stereo not given in full)	.	i	.	.	.	.	.	.
COc1ccc(CNC(=O)CCNC(=O)C2CCN(S(=O)(=O)c3ccc(OC)cc3)CC2)cc1	.	i	2	.	.	.	.	.
Cn1cc(CNCCCn2ncc3ccccc32)c(-c2ccccc2F)n1	16*	i	-12	2	-11	-10	-4	-7
CC(C)Nc1nc(NC(C)C)nc(C(N)=O)n1	11*	i	-3	-1	-2	0	-7	-6
Cc1ccc(NC2=C(N3CCOCC3)C(=O)c3ccccc3C2=O)cc1	10*	i	1	-33	17*	1	30*	-1
COc1ccc(Cl)cc1NC(=O)CN(C)C(=O)c1cn(-c2ccccc2)nc1-c1cccnc1	-2	i	1	1	5	-4	.	.
O=C(N/N=C/c1cccc([N+](=O)[O-])c1)c1cccc2cc[nH]c12	1	i	2	7	0	-2	.	.
C/C=C/C1=CC(=O)C[C@H](c2ccc(Cl)cc2)C1	-2	i	-1	.	.	-1	.	.
CC1=C(C(=O)OC(C)C)C2(O)C(=O)c3ccccc3C2(O)N1 (stereo not given)	12*	i	-3	-34	-1	0	16*	0
COc1cc(OC)c(OC)cc1/C=N/NC(=O)c1cc(-c2cccn2C)n[nH]1	4	i	3	3	9	-7	.	.
O=C(NC1CCCCCC1)C1c2ccccc2C(=O)N1Cc1ccco1 (stereo not given)	11*	i	-4	-3	0	-1	-5	-4
CC(C)(C)c1ccc(C(=O)N2CCC2(C)C(=O)NS(=O)(=O)c2ccc(C#N)cc2)cc1 (stereo not given)	.	i	-4	.	.	.	.	.
CCOC(=O)/C(C#N)=C1/C=C(C)NC(c2ccccc2O)=N1	12*	i	1	10	4	5	-1	2

Screens deposited in PubChem BioAssay by several laboratories.
